According to ChEMBL document CHEMBL1134545, “Design, synthesis, DNA binding, and biological evaluation of water-soluble hybrid molecules containing two pyrazole analogues of the alkylating cyclopropylpyrroloindole (CPI) subunit of the antitumor agent CC-1065 and polypyrrole minor groove binders” (J Med Chem, 2001):
pIC50: −log10 of the molar value. In brackets after ≈: the same amount, converted by molar mass.

Key:
E6SM [1] = assay: Minimum cytotoxic concentration required to cause a microscopically detectable alteration of normal cell morphology; assay type: functional; settings: Homo sapiens
Procedure, shortened: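 E6SM cell cultures exposed to compound for the same duration as the antiviral assays. Cells examined under a microscope. MCC is the lowest concentration causing detectable alteration of normal cell morphology.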

E6SM [2] = assay: Antiviral activity against Vaccinia virus in E6SM cell cultures; assay type: functional; settings: Homo sapiens
Procedure, shortened: (§1)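 Confluent E6SM cells, grown in MEM with 10% inactivated FCS, 2 mM L-glutamine and 0.3% NaHCO3, inoculated with 100 CCID50 per well. After 1 or 2 h, residual virus removed. Cells then incubated in MEM with 2% FCS and varying compound concentrations for 3 days. MIC is the concentration reducing virus-induced cytopathicity by 50% versus untreated control, read when control CPE complete.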

E6SM [3] = assay: Antiviral activity against herpes simplex virus-1 KOS (HSV-1) in E6SM cell cultures; assay type: functional; settings: Homo sapiens; procedure, shortened: as §1
E6SM [4] = assay: Antiviral activity against herpes simplex virus-1 TK-KOS ACV (HSV-1) in E6SM cell cultures; assay type: functional; settings: Homo sapiens; procedure, shortened: as §1
E6SM [5] = assay: Antiviral activity against herpes simplex virus-1 TK-VMW 1837 (HSV-1) in E6SM cell cultures; assay type: functional; settings: Homo sapiens; procedure, shortened: as §1
E6SM [6] = assay: Antiviral activity against herpes simplex virus-2 G (HSV-2) in E6SM cell cultures; assay type: functional; settings: Homo sapiens
Procedure, shortened: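 Confluent E6SM cells (MEM, 10% inactivated FCS) were infected with HSV-2 strain G at 100 CCID50 per well. After 1 or 2 h, residual virus was removed and the cells were incubated in MEM with 2% FCS and varying compound concentrations. MIC is the concentration reducing cytopathicity by 50%, recorded when control infected cultures reached full CPE (3 days).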

E6SM [7] = assay: Antiviral activity against […] in E6SM cell cultures; assay type: functional; settings: Homo sapiens
Procedure, shortened: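 E6SM cells grown in MEM with 10% inactivated FCS, 2 mM L-glutamine and 0.3% NaHCO3, infected, then treated with varying compound concentrations. MIC is the concentration reducing virus-induced cytopathogenicity by 50%, recorded once CPE reached completion in untreated infected controls.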

CCRF-CEM = assay: In vitro antitumor activity against Human T-lymphoblast (CEM) cell lines.; assay type: functional, cell-based
Procedure, shortened: (§2)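 Cells seeded at 250 000-300 000 cells/mL and exposed to a range of compound concentrations. Incubation for 2-3 days at 37 °C, followed by Coulter counter cell counts. IC50 is the concentration that lowers cell number by 50%. Reported as mean ± SE from dose-response curves of at least three independent experiments.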

Daudi = assay: In vitro antitumor activity against Human B-lymphoblast (Daudi) cell lines.; assay type: functional, cell-based; procedure, shortened: as §2
FM3A = assay: In vitro antitumor activity against Murine mammary carcinoma (FM3A) cell lines.; assay type: functional, cell-based; settings: Mus musculus; procedure, shortened: as §2
L1210 [8] = assay: In vitro antitumor activity against Murine leukemia (L1210) cell lines.; assay type: functional, cell-based; settings: Mus musculus; procedure, shortened: as §2
MOLT-4 = assay: In vitro antitumor activity against Human T-lymphoblast (Molt/4) cell lines.; assay type: functional, cell-based; procedure, shortened: as §2
L1210 [9] = assay: Cytotoxicity against L1210 leukemia cells; assay type: functional, cell-based; settings: Mus musculus; procedure, shortened: as §2

NC(=O)c1ncn([C@@H]2O[C@H](CO)[C@@H](O)[C@H]2O)n1 [RIBAVIRIN]
MCC (E6SM [1]): > 400 µg/mL
MIC (E6SM [2]): 16 µg/mL (≈ 65.5 µM)
MIC (E6SM [3]): 240 µg/mL (≈ 983 µM)
MIC (E6SM [4]): 240 µg/mL (≈ 983 µM)
MIC (E6SM [5]): 240 µg/mL (≈ 983 µM)
MIC (E6SM [6]): 48 µg/mL (≈ 197 µM)
MIC (E6SM [7]): 48 µg/mL (≈ 197 µM)

Cc1n[nH]c2c(O)cc3c(c12)C(CCl)CN3C(=O)c1cc(C(=O)Nc2cc(C(=O)NCCC(=N)N)n(C)c2)n(C)n1 (stereo not given)
pIC50 (CCRF-CEM): 6.64
pIC50 (Daudi): 6.82
pIC50 (FM3A): 5.80
pIC50 (L1210 [8]): 7.24
pIC50 (MOLT-4): 6.47

Cn1cc(NC(=O)c2cc(C(=O)N3CC(CCl)c4c3cc(O)c3c4cnn3Cc3ccccc3)nn2C)cc1C(=O)NCCC(=N)N (stereo not given)
pIC50 (CCRF-CEM): 7.15
pIC50 (Daudi): 7.96
pIC50 (FM3A): 5.40
pIC50 (L1210 [8]): 6.62
pIC50 (MOLT-4): 6.89

O=c1[nH]c(=O)n([C@H]2C[C@H](O)[C@@H](CO)O2)cc1/C=C/Br [BRIVUDINE]
MCC (E6SM [1]): > 400 µg/mL
MIC (E6SM [2]): 0.077 µg/mL (≈ 0.231 µM)
MIC (E6SM [3]): 0.015 µg/mL (≈ 0.045 µM)
MIC (E6SM [4]): 240 µg/mL (≈ 720 µM)
MIC (E6SM [5]): 0.128 µg/mL (≈ 0.384 µM)
MIC (E6SM [6]): 240 µg/mL (≈ 720 µM)
MIC (E6SM [7]): > 400 µg/mL

Cc1n[nH]c2c(O)cc3c(c12)C(CCl)CN3C(=O)c1cc(C(=O)Nc2cc(C(=O)Nc3cc(C(=O)NCCC(=N)N)n(C)c3)n(C)c2)n(C)n1 (stereo not given)
pIC50 (CCRF-CEM): 7.41
pIC50 (Daudi): 7.66
pIC50 (FM3A): 6.72
pIC50 (L1210 [8]): 7.72
pIC50 (MOLT-4): 7.35

CC(C)(C)OC(=O)N1CC(CCl)c2c1cc(O)c1c2cnn1Cc1ccccc1 (stereo not given)
pIC50 (CCRF-CEM): 5.17
pIC50 (Daudi): 5.12
pIC50 (FM3A): 4.74
pIC50 (L1210 [8]): 5.57
pIC50 (MOLT-4): 5.07

Cn1cc(NC(=O)c2cc(NC(=O)c3cc(NC(=O)c4cc(C(=O)N5CC(CCl)c6c5cc(O)c5c6cnn5Cc5ccccc5)nn4C)cn3C)cn2C)cc1C(=O)NCCC(=N)N (stereo not given)
pIC50 (CCRF-CEM): 6.40
pIC50 (Daudi): 7.00
pIC50 (FM3A): 4.71
pIC50 (L1210 [8]): 6.40
pIC50 (MOLT-4): 6.51

Nc1nc2c(ncn2COCCO)c(=O)[nH]1 [ACYCLOVIR]
MCC (E6SM [1]): > 400 µg/mL
MIC (E6SM [3]): 0.077 µg/mL (≈ 0.342 µM)
MIC (E6SM [4]): 48 µg/mL (≈ 213 µM)
MIC (E6SM [5]): 0.384 µg/mL (≈ 1.71 µM)
MIC (E6SM [6]): 0.077 µg/mL (≈ 0.342 µM)
MIC (E6SM [7]): > 400 µg/mL

Cc1n[nH]c2c(O)cc3c(c12)C(CCl)CN3C(=O)OC(C)(C)C (stereo not given)
pIC50 (CCRF-CEM): 5.90
pIC50 (Daudi): 6.17
MCC (E6SM [1]): 8 µg/mL
MIC (E6SM [3]): > 1.6 µg/mL
MIC (E6SM [4]): > 1.6 µg/mL
MIC (E6SM [5]): > 1.6 µg/mL
MIC (E6SM [6]): > 1.6 µg/mL
MIC (E6SM [7]): > 1.6 µg/mL
pIC50 (FM3A): 5.85
pIC50 (L1210 [8]): 6.28
pIC50 (MOLT-4): 5.76

Nc1nc2c(ncn2COC(CO)CO)c(=O)[nH]1 [GANCICLOVIR]
MCC (E6SM [1]): > 100 µg/mL
MIC (E6SM [3]): 0.004 µg/mL (≈ 0.0157 µM)
MIC (E6SM [4]): 1.92 µg/mL (≈ 7.52 µM)
MIC (E6SM [5]): 0.019 µg/mL (≈ 0.0744 µM)
MIC (E6SM [6]): 0.004 µg/mL (≈ 0.0157 µM)
MIC (E6SM [7]): > 100 µg/mL

Cc1nn(Cc2ccccc2)c2c1C13CC1CN(C(=O)OC(C)(C)C)C3=CC2=O (racemic)
pIC50 (L1210 [9]): 5.51

Cn1cc(NC(=O)c2cc(NC(=O)c3cc(C(=O)N4CC(CCl)c5c4cc(O)c4c5cnn4Cc4ccccc4)nn3C)cn2C)cc1C(=O)NCCC(=N)N (stereo not given)
pIC50 (CCRF-CEM): 6.68
pIC50 (Daudi): 7.42
pIC50 (FM3A): 5.25
pIC50 (L1210 [8]): 6.22
pIC50 (MOLT-4): 6.80

Cc1n[nH]c2c(O)cc3c(c12)C(CCl)CN3C(=O)c1cc(C(=O)Nc2cc(C(=O)Nc3cc(C(=O)Nc4cc(C(=O)NCCC(=N)N)n(C)c4)n(C)c3)n(C)c2)n(C)n1.Cl (stereo not given)
pIC50 (CCRF-CEM): 7.15
pIC50 (Daudi): 8.06
MCC (E6SM [1]): 0.8 µg/mL
MIC (E6SM [2]): 0.019 µg/mL
MIC (E6SM [3]): > 0.16 µg/mL
MIC (E6SM [4]): > 0.16 µg/mL
MIC (E6SM [5]): > 0.16 µg/mL
MIC (E6SM [6]): 0.16 µg/mL
MIC (E6SM [7]): > 0.16 µg/mL
pIC50 (FM3A): 7.51
pIC50 (L1210 [8]): 8.13
pIC50 (MOLT-4): 7.77
